From ChEMBL document CHEMBL2146408, “Primary amino acid derivatives: compounds with anticonvulsant and neuropathic pain protection activities” (J Med Chem, 2011)
Calls of active or inactive are those of the source. The calls are words filed in the database; no cut-off is given here.

Key:
[1] = system: Mus musculus; test: Anticonvulsant activity in ip dosed CF1 mouse assessed as protection against maximal electroshock-induced seizure after 30 mins; assay type: functional; conditions: 0.5 h
Summary of the method: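 Adult male albino CF-1 (Carworth Farms No. 1) mice dosed ip under the NINDS ASP; maximal electroshock seizure test. For compounds with sufficient activity, a dose-response curve was run at the time of peak effect (hours).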

[2] = Neurotoxicity in ip dosed NMRI mouse assessed as minimal motor impairment after 30 mins; assay type: toxicity, organism-based; conditions: in vivo
Summary of the method: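 Adult male NMRI mice dosed ip at UCB Pharma. Neurological toxicity was scored on the rotorod test 30 min after dosing.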

[3] = system: Mus musculus; test: Antinociceptive activity in ip dosed NMRI mouse assessed as inhibition of formalin-induced neuropathic pain after 30 mins; assay type: functional; conditions: 0.5 h
Summary of the method: (§1)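 NMRI mice dosed ip at UCB Pharma, then tested in the formalin model of neuropathic pain. ED50 in mg/kg read 30 min after administration. Single-dose runs report the percentage protected.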

[4] = system: Mus musculus; test: Anticonvulsant activity in ip dosed NMRI mouse assessed as protection against 6 Hz psychomotor seizure after 30 mins; assay type: functional; conditions: 0.5 h; for minimal effective dose: read-out: MED
Summary of the method: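 Adult male NMRI mice dosed ip (UCB Pharma). 6 Hz psychomotor seizure model at 44 mA, per Kaminski and co-workers.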

[5] = system: Mus musculus; test: Anticonvulsant activity in ip dosed NMRI mouse assessed as protection against maximal electroshock-induced seizure after 30 mins; assay type: functional; conditions: 0.5 h; for minimal effective dose: read-out: MED
Summary of the method: (§2)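 Adult male NMRI mice dosed ip (UCB Pharma). MES test run per the Klitgaard procedure. […] Single-dose runs report the percentage of animals protected.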

[6] = system: Mus musculus; test: Anticonvulsant activity in NMRI mouse assessed as protection against subcutaneous pentylenetetrazol-induced seizure at 30 to 300 mg/kg, ip after 0.5 to 4 hrs; assay type: functional, organism-based
[7] = organism: Mus musculus; test: Protective index, ratio of TD50 for NMRI mouse to ED50 for NMRI mouse formalin-induced neuropathic pain model; assay type: functional
[8] = Neurotoxicity in ip dosed CF1 mouse assessed as minimal motor impairment after 30 mins; assay type: toxicity, organism-based; conditions: in vivo
[9] = system: Mus musculus; test: Anticonvulsant activity in NMRI mouse assessed as protection against maximal electroshock-induced seizure at 46 mg/kg, ip after 30 mins; assay type: functional; conditions: route intraperitoneal; summary of the method: as §2
[10] = system: Mus musculus; test: Antinociceptive activity in NMRI mouse assessed as inhibition of formalin-induced neuropathic pain at 71 mg/kg, ip after 30 mins; assay type: functional; design: scale not given: the % may be the effect or the level left; conditions: route intraperitoneal; summary of the method: as §1
[11] = Neurotoxicity in po dosed Sprague-Dawley rat assessed as minimal motor impairment after 30 mins by rotorod test; assay type: toxicity, organism-based; conditions: in vivo
[12] = system: Rattus norvegicus; test: Anticonvulsant activity in po dosed Sprague-Dawley rat assessed as protection against maximal electroshock-induced seizure after 30 mins; assay type: functional; conditions: 0.5 h
[13] = system: Mus musculus; test: Antinociceptive activity in NMRI mouse assessed as inhibition of formalin-induced neuropathic pain at 79 mg/kg, ip after 30 mins; assay type: functional; design: scale not given: the % may be the effect or the level left; conditions: route intraperitoneal; summary of the method: as §1
[14] = system: Mus musculus; test: Antinociceptive activity in NMRI mouse assessed as inhibition of formalin-induced neuropathic pain at 25 mg/kg, ip after 30 mins; assay type: functional, organism-based; design: dose 25 mg/kg; summary of the method: as §1
[15] = organism: Rattus norvegicus; test: Protective index, ratio of TD50 for Sprague-Dawley rat to ED50 for Sprague-Dawley rat by maximal electroshock seizure test; assay type: functional
Summary of the method: (§3)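 Protective index computed as rotorod (mice) or behavioral (rats) TD50 divided by MES ED50, both in mg/kg in the same species and route.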

[16] = system: Mus musculus; test: Anticonvulsant activity in ip dosed CF1 mouse assessed as protection against 6 Hz psychomotor seizure after 30 mins; assay type: functional; conditions: 0.5 h
Summary of the method: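 Adult male albino CF-1 mice dosed ip (NINDS ASP). 6 Hz psychomotor seizure test at 32 mA, per Stables and Kupferberg.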

[17] = organism: Mus musculus; test: Protective index, ratio of TD50 for CF1 mouse to ED50 for CF1 mouse by maximal electroshock seizure test; assay type: functional; summary of the method: as §3
[18] = system: Mus musculus; test: Antinociceptive activity in NMRI mouse assessed as inhibition of formalin-induced neuropathic pain at 83 mg/kg, ip after 30 mins; assay type: functional; design: scale not given: the % may be the effect or the level left; conditions: route intraperitoneal; summary of the method: as §1
[19] = system: Mus musculus; test: Antinociceptive activity in NMRI mouse assessed as inhibition of formalin-induced neuropathic pain at 75 mg/kg, ip after 30 mins; assay type: functional; design: scale not given: the % may be the effect or the level left; conditions: route intraperitoneal; summary of the method: as §1

## CCCC(NC(C)=O)C(=O)NCc1ccccc1 (racemic)
[1]
  ED50: 38 mg/kg

## CC(=O)NC(CN)C(=O)NCc1ccccc1 (racemic)
[2]
  TD50 at 0.5 h: > 100 mg/kg

## CC(=O)N[C@H](C)C(=O)NCc1ccccc1
[2]
  TD50 at 0.5 h: 210 mg/kg

## CC(=O)NC(C(=O)NCc1ccccc1)c1ccccn1 (racemic)
[1]
  ED50: 11 mg/kg

## CSCC[C@@H](N)C(=O)NCc1ccccc1
[3]
  ED50: > 76 mg/kg
[4]
  minimal effective dose: 130 mg/kg
[5]
  ED50: 75 mg/kg

## COC[C@@H](N)C(=O)NCc1ccccc1
[6]
  Activity: inactive
[2]
  TD50 at 0.5 h: < 30 mg/kg
[7]
  Ratio TD50/ED50: >1.8
[8]
  TD50 at 0.5 h: > 120 mg/kg

## CC(=O)NC(CN(C)C)C(=O)NCc1ccccc1 (racemic)
[2]
  TD50 at 0.5 h: < 100 mg/kg
[1]
  ED50: < 30 mg/kg

## CCCC(CCC)C(=O)O [VALPROIC ACID]
[1]
  ED50: 270 mg/kg

## CC(=O)NC(C(=O)NCc1ccccc1)c1ccccc1 (racemic)
[1]
  ED50: 20 mg/kg

## CCC(C)C(N)C(=O)NCc1ccccc1 (racemic)
[3]
  ED50: > 22 mg/kg
[4]
  ED50: > 120 mg/kg
[5]
  minimal effective dose: 46 mg/kg
[9]
  Activity: 100%

## CC(=O)NC(CN1CCOCC1)C(=O)NCc1ccccc1 (racemic)
[2]
  TD50 at 0.5 h: 300 mg/kg
[1]
  ED50: < 100 mg/kg

## CCC[C@H](N)C(=O)NCc1ccccc1
[3]
  ED50: 100 mg/kg
[4]
  ED50: > 210 mg/kg
[5]
  ED50: > 37 mg/kg

## CC(=O)NC(C)C(=O)NCc1ccccc1 (racemic)
[2]
  TD50 at 0.5 h: 450 mg/kg
[1]
  ED50: 76 mg/kg

## N[C@@H](CO)C(=O)NCc1ccccc1
[3]
  ED50: > 62 mg/kg
[4]
  ED50: > 62 mg/kg
[8]
  TD50 at 0.5 h: > 110 mg/kg

## CC(=O)NC(CO)C(=O)NCc1ccccc1 (racemic)
[2]
  TD50 at 0.5 h: < 300 mg/kg
[1]
  ED50: < 100 mg/kg

## CCOCC(N)C(=O)NCc1ccccc1 (racemic)
[3]
  ED50: 71 mg/kg
[6]
  Activity: inactive
[10]
  Activity: 19%
[4]
  ED50: 120 mg/kg
[5]
  ED50: 73 mg/kg

## C[C@H](N)C(=O)NCc1ccccc1
[6]
  Activity: inactive
[2]
  TD50 at 0.5 h: > 300 mg/kg
[11]
  TD50 at 0.5 h: > 80 mg/kg
[12]
  ED50: > 80 mg/kg

## N[C@@H](C(=O)NCc1ccccc1)C1CCCCC1
[4]
  minimal effective dose: 140 mg/kg
[5]
  ED50: 28 mg/kg
[13]
  Activity: 95%
[14]
  Activity: inactive

## CC[C@@H](N)C(=O)NCc1ccccc1
[3]
  ED50: 22 mg/kg
[6]
  Activity: inactive
[2]
  TD50 at 0.5 h: 80 mg/kg
[11]
  TD50 at 0.5 h: > 500 mg/kg
[4]
  minimal effective dose: 62 mg/kg
[15]
  Ratio TD50/ED50: >45
[16]
  ED50: 50 mg/kg
[1]
  ED50: 18 mg/kg
[5]
  ED50: 16 mg/kg
[17]
  Ratio TD50/ED50: 4.4
[12]
  ED50: 11 mg/kg

## CN(C)CC(N)C(=O)NCc1ccccc1 (racemic)
[3]
  ED50: 83 mg/kg
[4]
  ED50: > 110 mg/kg
[5]
  ED50: 94 mg/kg
[18]
  Activity: 14%

## N[C@H](CCO)C(=O)NCc1ccccc1
[3]
  ED50: > 67 mg/kg
[4]
  ED50: > 120 mg/kg
[5]
  ED50: > 160 mg/kg

## CC(C)(C)[C@@H](N)C(=O)NCc1ccccc1
[6]
  Activity: inactive
[11]
  TD50 at 0.5 h: > 500 mg/kg

## CC(=O)N[C@H](CO)C(=O)NCc1ccccc1
[2]
  TD50 at 0.5 h: > 500 mg/kg

## C#CCOCC(NC(C)=O)C(=O)NCc1ccccc1 (racemic)
[2]
  TD50 at 0.5 h: 59 mg/kg

## C=CCOCC(N)C(=O)NCc1ccccc1 (racemic)
[3]
  ED50: 75 mg/kg
[4]
  minimal effective dose: 130 mg/kg
[5]
  ED50: 45 mg/kg
[19]
  Activity: 12%

## CC(C)[C@@H](N)C(=O)NCc1ccccc1
[6]
  Activity: inactive
[11]
  TD50 at 0.5 h: > 500 mg/kg
[5]
  minimal effective dose: 16 mg/kg
[7]
  Ratio TD50/ED50: 2.4
[17]
  Ratio TD50/ED50: 4.7
